In paper PMC12505120 (RSC Advances, 2025):
Read-outs that look alike come from different tables or passages of the source.

Assays:
[1] = system: bovine serum albumin (BSA); details: cited from earlier work
HSA = HSA (Homo sapiens, UniProt P02768); assay: HSA tryptophan fluorescence quenching; type: binding; details: for Stern–Volmer quenching constant Ksv × 10^4: values × 10^4, HSA 2.5 μM, Tris–HCl pH 7.4, 10% DMSO, 24 h; for ΔG: ΔG = −RT ln Kb; for predominant interaction mode with HSA: according to Ross's proposal from the signs of ΔH and ΔS
HSA, sequence (P02768 25-609): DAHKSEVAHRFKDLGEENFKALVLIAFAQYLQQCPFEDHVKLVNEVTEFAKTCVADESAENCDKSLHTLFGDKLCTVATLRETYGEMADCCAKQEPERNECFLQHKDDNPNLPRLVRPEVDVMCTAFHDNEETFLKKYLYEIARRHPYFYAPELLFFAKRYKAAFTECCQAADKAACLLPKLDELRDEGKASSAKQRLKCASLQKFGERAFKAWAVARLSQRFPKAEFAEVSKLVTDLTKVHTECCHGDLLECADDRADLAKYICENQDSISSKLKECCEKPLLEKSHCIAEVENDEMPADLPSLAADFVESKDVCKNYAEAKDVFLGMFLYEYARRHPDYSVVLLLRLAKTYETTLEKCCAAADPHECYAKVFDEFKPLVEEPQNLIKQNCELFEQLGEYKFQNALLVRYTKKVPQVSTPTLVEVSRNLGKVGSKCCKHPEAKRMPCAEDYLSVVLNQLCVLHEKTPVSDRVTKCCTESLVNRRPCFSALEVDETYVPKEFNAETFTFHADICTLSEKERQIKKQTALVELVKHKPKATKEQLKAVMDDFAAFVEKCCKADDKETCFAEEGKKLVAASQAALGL
In short: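 HSA in Tris–HCl (4.5 mM Trizma HCl, 0.5 mM Trizma base, 50 mM NaCl) held at 2.5 μM with test compound at 1, 2.5, 5, 10, 15, 20, 25 or 30 μM, using 10% DMSO. Incubated 24 h in a water bath at 300 K or 310 K. Excitation 270 nm, emission 300–500 nm, triplicates. Intensity at 330 nm fitted to Stern–Volmer (F0/F vs [Q]) and log((F0−F)/F) vs log[Q]. ΔG = −RT ln Kb.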

ΔS (HSA; T 300 K) [J mol^−1 K^−1]	Stern–Volmer quenching constant Ksv × 10^4 (HSA; T 300 K) [M^−1]	ΔG (HSA; T 300 K) [kcal/mol]	ΔS (HSA; T 310 K) [J mol^−1 K^−1]	Stern–Volmer quenching constant Ksv × 10^4 (HSA; T 310 K) [M^−1]	ΔG (HSA; T 310 K) [kcal/mol]	predominant interaction mode with HSA (HSA)	fluorescence quenching mechanism (HSA; from temperature dependence of Ksv at 300 and 310 K)	SMILES	binding constant to BSA ([1]; HPBI complexed with benzoxaborole) [M⁻¹]	binding constant to BSA ([1]; free HPBI) [M⁻¹]
–	–	–	–	–	–	–	–	Oc1ccccc1-c1nc2ccccc2[nH]1 [HPBI, 2-(2-hydroxyphenyl)benzimidazole]	1.2e+06	20000
105.1	10.1	-7	122.4	17.7	-8.58	hydrophobic interactions	–	COc1ccc(/C=C/c2cccc3c2COB3O)cc1 [5a]	–	–
82.1	5.91	-5.69	83.3	8.69	-6.36	hydrophobic interactions	dynamic fluorescence quenching mechanism	COc1ccc(/C=C/c2ccc(B3OC(C)(C)C(C)(C)O3)cc2)cc1 [3b]	–	–
74.5	1.05	-6.69	22.9	0.53	-3.08	electrostatic forces	–	COc1ccc(/C=C/c2ccc(B(O)O)cc2)cc1 [7a]	–	–
